Measured values collected from several papers.
pEC50, pKd, pKi: −log10 of the molar value.
PI4KB: Phosphatidylinositol 4-kinase beta (PI4KB, Homo sapiens, UniProt Q9UBF8)
HDAC4: Histone deacetylase 4 (HDAC4, Homo sapiens, UniProt P56524)
CA4: Carbonic anhydrase 4 (CA4, Homo sapiens, UniProt P22748)
SPHK2: Sphingosine kinase 2 (SPHK2, Homo sapiens, UniProt Q9NRA0)
cah: cah (Neisseria gonorrhoeae, UniProt Q50940)

SMILES	target	assay	system	setting	measurement	value
CCCC[C@H](NC(=O)[C@H](C)c1c(C)[nH]c2ccc(O)cc12)c1ncc(-c2cc3ccccc3nc2OC)[nH]1	Alpha-1B adrenergic receptor (Adra1b, Rattus norvegicus, UniProt P15823)	cell-free assay	–	–	pKi	5.40
CC[C@H](NC(=O)[C@H](CS(=O)(=O)CC1CC1)N[C@@H](c1ccc(F)cc1)C(F)(F)F)C(=O)C(=O)NC1CC1	Cathepsin S (Rattus norvegicus, UniProt Q02765)	enzyme activity, inhibitor	–	–	pKi	9.11
O=C(Nc1ccc(CN2CCOCC2)c(C(F)(F)F)c1)c1ccc(C#Cc2cccc3cnccc23)cn1	Oxidized purine nucleoside triphosphate hydrolase (NUDT1, Homo sapiens, UniProt P36639)	enzyme activity, activator	–	–	AC50	5500 nM
CC(=O)c1cc([N+](=O)[O-])c(Sc2cccc(Cl)c2Cl)s1	Cathepsin K (CTSK, Homo sapiens, UniProt P43235)	enzyme activity, inhibitor	–	–	pEC50	< 4.30
Cc1nc(NC(=O)N2CCC[C@H]2C(N)=O)sc1-c1ccnc(C(C)(C)C(F)(F)F)c1	PI4KB	binding, competition with immobilised ligand	–	–	pKd	7.09
Cc1ncsc1-c1ccc(CNC(=O)[C@@H]2C[C@@H](O)CN2C(=O)[C@@H](NC(=O)COCCOCCOCC(F)(F)c2cnc(-c3ccc(C(C(=O)NO)c4ccccc4F)cc3)nc2)C(C)(C)C)cc1 (mixture of isomers)	HDAC4	protein level, degrader	–	–	DC50	28 nM
CN(C)C1CCN(C(=O)c2ccc(NC(=O)Nc3ccc(-c4nc(N5CCOCC5)nc(N5CCOCC5)n4)cc3)cc2)CC1	PI4KB	binding, competition with immobilised ligand	–	–	pKd	< 4.52
Nc1nc(-c2ccc(Cl)c(S(N)(=O)=O)c2)cs1	CA4	thermal stability, DSF	–	pH 7	pKd	6.70
[H]/N=C(\N)N1CCC[C@H]1c1nc(-c2ccc(OCC=Cc3ccc(C(F)(F)F)cc3)c(C(F)(F)F)c2)no1	SPHK2	enzyme activity, inhibitor	–	–	pKi	6.98
Nc1nnc(S(N)(=O)=O)s1	cah	enzyme activity, inhibitor	–	–	pKi	7.14
FC(F)(F)c1ccc(C(c2c[nH]c3ccccc23)c2c[nH]c3ccccc23)cc1	Nuclear receptor subfamily 4immunitygroup A member 1 (NR4A1, Homo sapiens, UniProt P22736)	binding, SPR	–	–	pKd	5.52
Nc1ncnc2c1ncn2[C@@H]1O[C@H](COP(=O)(O)OP(=O)(O)OP(=O)(O)O)[C@@H](O)[C@H]1O	P2X purinoceptor 1 (P2RX1, Homo sapiens, UniProt P51575)	ion current, agonist, two-electrode voltage clamp	–	oocytes	pEC50	~6.05
C[C@H]1CN(C2COC2)CCN1c1ccc(Nc2cc(-c3ccnc(N4CCn5c(cc6c5CC(C)(C)C6)C4=O)c3CO)cn(C)c2=O)nc1	Solute carrier organic anion transporter family member 1B3 (SLCO1B3, Homo sapiens, UniProt Q9NPD5)	transporter uptake, inhibitor	HEK293	–	pKi	6.15
NS(=O)(=O)c1nnc(NC(=O)C2CC2)s1	cah	enzyme activity, inhibitor	–	–	pKi	7.82
CCOC(=O)[C@](CC)(CCCS(=O)(=O)CCOCCOCCNC(=O)OC(C)(C)C)NC(=O)c1ccc(C2CC2)c(Cc2ccc(F)cc2)n1	Cannabinoid receptor 2 (Cnr2, Mus musculus, UniProt P47936)	cAMP, agonist	–	–	pEC50	7.48
CCCN(CCCCOCCOCCOCCOCCOCC(=O)N[C@@H](C(=O)N1C[C@@H](O)C[C@@H]1C(=O)NCc1ccc(-c2scnc2C)cc1)C(C)(C)C)C[C@@H](C)NC(=O)c1ccc(-c2noc(C(F)(F)F)n2)cc1	HDAC4	protein level, degrader	–	–	DC50	> 10000 nM
CCCc1ccc(CCc2ccc(-c3noc([C@@H]4CCCN4C(=N)N)n3)cc2C(F)(F)F)cc1	SPHK2	enzyme activity, inhibitor	–	–	pKi	6.88
NS(=O)(=O)c1cc(C2(O)CSC3=NCCN32)ccc1Cl (centres unmarked)	CA4	thermal stability, DSF	–	pH 7	pKd	7.40
NS(=O)(=O)c1nnc(NC(=O)CC2CCC2)s1	cah	enzyme activity, inhibitor	–	–	pKi	8.24
CCC(=O)N1CCC(C(=O)NCC(=O)N2CCN(c3nc(-c4cnc(N)nc4C(F)F)nc(N4CCOCC4)n3)CC2)CC1	PI4KB	binding, competition with immobilised ligand	–	–	pKd	< 4.52
Cc1cnc(-c2ccc(-c3ccc(NC(=O)Nc4c(F)cc(F)cc4F)cc3F)c3c2C(=O)NC3)[nH]1	Mitogen-activated protein kinase kinase kinase kinase 5 (MAP4K5, Homo sapiens, UniProt Q9Y4K4)	binding, competition with immobilised ligand	–	–	pKd	8.96
CC1CCC(C(=O)Nc2nnc(S(N)(=O)=O)s2)CC1 (centres unmarked)	cah	enzyme activity, inhibitor	–	–	pKi	8.06
N[C@@H](CCC(=O)O)C(=O)O	Metabotropic glutamate receptor 7 (Grm7, Rattus norvegicus, UniProt P35400)	calcium signal, agonist	–	–	pEC50	3.08
